ChEMBL document CHEMBL1133534, “1,3-Diaryl-4,5,6,7-tetrahydro-2H-isoindole derivatives: a new series of potent and selective COX-2 inhibitors in which a sulfonyl group is not a structural requisite” (J Med Chem, 2000)
pIC50: −log10 of the molar value. The source made the active and inactive calls. The rule behind the calls is not given here.

system: not listed separately; experiment: Gastric toxicity of the compound.; settings: not given
In short: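 Male Swiss mice, fasted overnight with water, were dosed orally at 400 mg/kg or given vehicle, and killed by cervical dislocation 5 h later. The stomach was opened and mucosal damage scored blind from 0 (normal) to 5 (perforation). Mean ± SEM, 8 animals/group.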

| Structure (SMILES) | Gastric score |
| --- | --- |
| COc1ccc2c(c1)c(CC(=O)O)c(C)n2C(=O)c1ccc(Cl)cc1 [INDOMETHACIN] | 2.4 |
| Cc1ccc(-c2cc(C(F)(F)F)nn2-c2ccc(S(N)(=O)=O)cc2)cc1 [CELECOXIB] | 0.7 |
| c1ccc(-c2[nH]c(-c3ccccc3)c3c2C2CCC3C2)cc1 | 0.3 |
| Fc1ccc(-c2[nH]c(-c3ccc(F)cc3)c3c2C2CCC3C2)cc1 | 0.3 |
| Fc1ccc(-c2[nH]c(-c3ccc(F)cc3)c3c2C2CCC3CC2)cc1 | 0.3 |

organism: Mus musculus; experiment: (§1) Compound was evaluated for its effective dose to inhibit exudate PGE-2; settings: not given
In short: (§2)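 Mice given compound or vehicle orally 18 h after air-pouch induction; 1 h later 500 µL sterile 1% carrageenan injected into pouch; sacrifice 5 h after carrageenan. Pouch lavaged with 2 mL heparinized HBSS, kept on ice, PGE2 measured by EIA after solid-phase extraction. ED50 from 3 or 4 dose points, at least 8 mice/group.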

| Structure (SMILES) | ED50 |
| --- | --- |
| c1ccc(-c2[nH]c(-c3ccccc3)c3c2C2CCC3CC2)cc1 | > 40 mg/kg |
| c1ccc(-c2[nH]c(-c3ccccc3)c3c2CCCC3)cc1 | 20 mg/kg |
| c1ccc(-c2[nH]c(-c3ccccc3)c3c2CCC3)cc1 | 20 mg/kg |
| c1ccc(-c2[nH]c(-c3ccccc3)c3c2C2CCC3C2)cc1 | 20 mg/kg |
| Fc1ccc(-c2[nH]c(-c3ccc(F)cc3)c3c2CCCC3)cc1 | 20 mg/kg |
| Clc1ccc(-c2[nH]c(-c3ccc(Cl)cc3)c3c2CCCC3)cc1 | 20 mg/kg |
| Fc1ccc(-c2[nH]c(-c3ccc(F)cc3)c3c2C2CCC3C2)cc1 | 6.8 mg/kg |
| c1ccc([C@H]2N[C@H](c3ccccc3)c3ccccc32)cc1 | 100 mg/kg |
| Fc1ccc(-c2[nH]c(-c3ccc(F)cc3)c3c2C2CCC3CC2)cc1 | 3.5 mg/kg |

system: not listed separately; experiment: as §1; format: functional; settings: Mus musculus; in short: as §2

| Structure (SMILES) | ED50 |
| --- | --- |
| Cc1ccc(-c2cc(C(F)(F)F)nn2-c2ccc(S(N)(=O)=O)cc2)cc1 [CELECOXIB] | 10 mg/kg |

organism: Mus musculus; experiment: (§3) Compound was evaluated for its effective dose to inhibit gastric PGE-2; format: tissue-based; settings: Stomach
In short: (§4)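 Mice with air pouches (18 h old) were dosed orally with compound or vehicle. After 1 h, 500 µL sterile 1% carrageenan was injected into the pouch, and mice were killed 5 h later. Pouch lavage (heparinized HBSS) was cooled on ice, and PGE2 was measured by EIA after solid-phase extraction. Excised stomachs were rinsed and incubated 15 min in PBS, and supernatant PGE2 was measured by EIA. ED50 from 3 or 4 doses, at least 8 mice/group.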

| Structure (SMILES) | ED50 |
| --- | --- |
| c1ccc(-c2[nH]c(-c3ccccc3)c3c2C2CCC3CC2)cc1 | > 40 mg/kg |
| c1ccc(-c2[nH]c(-c3ccccc3)c3c2CCCC3)cc1 | 50 mg/kg |
| c1ccc(-c2[nH]c(-c3ccccc3)c3c2CCC3)cc1 | 10 mg/kg |
| c1ccc(-c2[nH]c(-c3ccccc3)c3c2C2CCC3C2)cc1 | 80 mg/kg |
| Fc1ccc(-c2[nH]c(-c3ccc(F)cc3)c3c2CCCC3)cc1 | 50 mg/kg |
| Clc1ccc(-c2[nH]c(-c3ccc(Cl)cc3)c3c2CCCC3)cc1 | > 80 mg/kg |
| Fc1ccc(-c2[nH]c(-c3ccc(F)cc3)c3c2C2CCC3C2)cc1 | > 40 mg/kg |
| c1ccc([C@H]2N[C@H](c3ccccc3)c3ccccc32)cc1 | 100 mg/kg |
| Fc1ccc(-c2[nH]c(-c3ccc(F)cc3)c3c2C2CCC3CC2)cc1 | > 20 mg/kg |

organism: Mus musculus; experiment: Compound was evaluated for its effective dose to inhibit exudate PGE-2; In active; settings: not given; in short: as §2

| Structure (SMILES) | IN |
| --- | --- |
| Cc1ccc(-c2[nH]c(-c3ccc(C)cc3)c3c2CCCC3)cc1 | inactive |

target: T1, Prostaglandin G/H synthase 1 (Mus musculus, UniProt P22437); experiment: Inhibition against prostaglandin G/H synthase 1 from mouse resident macrophages; settings: not given
T1 sequence (P22437 whole entry): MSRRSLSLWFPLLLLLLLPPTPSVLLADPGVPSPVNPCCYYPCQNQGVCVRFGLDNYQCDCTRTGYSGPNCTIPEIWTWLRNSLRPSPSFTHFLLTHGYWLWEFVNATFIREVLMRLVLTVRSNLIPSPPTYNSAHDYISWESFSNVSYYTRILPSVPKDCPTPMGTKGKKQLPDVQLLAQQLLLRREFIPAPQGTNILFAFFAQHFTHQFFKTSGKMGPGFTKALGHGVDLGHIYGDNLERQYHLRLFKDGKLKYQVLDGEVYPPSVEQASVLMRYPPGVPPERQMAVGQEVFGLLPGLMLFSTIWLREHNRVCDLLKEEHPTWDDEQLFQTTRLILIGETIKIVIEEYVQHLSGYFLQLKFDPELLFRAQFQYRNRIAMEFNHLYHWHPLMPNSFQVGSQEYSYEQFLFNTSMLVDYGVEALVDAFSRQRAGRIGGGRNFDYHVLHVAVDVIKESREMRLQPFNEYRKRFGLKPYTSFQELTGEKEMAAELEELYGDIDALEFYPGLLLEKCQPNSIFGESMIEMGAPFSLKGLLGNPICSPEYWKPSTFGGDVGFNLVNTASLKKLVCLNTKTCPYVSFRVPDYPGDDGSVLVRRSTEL

| Structure (SMILES) | pIC50 |
| --- | --- |
| c1ccc(-c2cn3c(c2-c2ccccc2)CCC3)cc1 | 5.60 |
| CS(=O)(=O)Nn1c(-c2ccccc2)c2c(c1-c1ccccc1)CCCC2 | < 6.00 |
| c1ccc(-c2[nH]c(-c3ccccc3)c3c2C2CCC3CC2)cc1 | 6.60 |
| c1ccc(-c2[nH]c(-c3ccccc3)c3c2CCCC3)cc1 | 7.00 |
| Cc1ccc(-c2[nH]c(-c3ccc(C)cc3)c3c2CCCC3)cc1 | 6.30 |
| C1=CC2CCC1c1c(-c3ccccc3)[nH]c(-c3ccccc3)c12 | < 6.00 |
| c1ccc(C2NC(c3ccccc3)c3ccccc32)cc1 (stereo not drawn) | < 5.60 |
| c1ccc(-c2[nH]c(-c3ccccc3)c3c2CCC3)cc1 | 6.60 |
| c1ccc(-c2[nH]c(-c3ccccc3)c3c2C2CCC3C2)cc1 | 7.00 |
| c1ccc(-c2[nH]c(-c3ccccc3)c3c2CNC3)cc1 | 6.00 |
| c1ccc(-c2sc(-c3ccccc3)c3ccccc23)cc1 | 6.00 |
| CC1Cc2c(-c3ccccc3)[nH]c(-c3ccccc3)c2CC1C (stereo not drawn) | 6.00 |
| Fc1ccc(-c2[nH]c(-c3ccc(F)cc3)c3c2CCCC3)cc1 | 7.00 |
| Clc1ccc(-c2[nH]c(-c3ccc(Cl)cc3)c3c2CCCC3)cc1 | < 5.30 |
| c1ccc([C@H]2N[C@H](c3ccccc3)c3ccccc32)cc1 | < 5.60 |
| Fc1ccc(-c2[nH]c(-c3ccc(F)cc3)c3c2C2CCC3CC2)cc1 | 6.64 |

target: Prostaglandin G/H synthase 1 (Homo sapiens, UniProt P23219); experiment: Tested in vitro for inhibition against Prostaglandin G/H synthase 1 in human blood; settings: not given
Sequence (P23219 whole entry): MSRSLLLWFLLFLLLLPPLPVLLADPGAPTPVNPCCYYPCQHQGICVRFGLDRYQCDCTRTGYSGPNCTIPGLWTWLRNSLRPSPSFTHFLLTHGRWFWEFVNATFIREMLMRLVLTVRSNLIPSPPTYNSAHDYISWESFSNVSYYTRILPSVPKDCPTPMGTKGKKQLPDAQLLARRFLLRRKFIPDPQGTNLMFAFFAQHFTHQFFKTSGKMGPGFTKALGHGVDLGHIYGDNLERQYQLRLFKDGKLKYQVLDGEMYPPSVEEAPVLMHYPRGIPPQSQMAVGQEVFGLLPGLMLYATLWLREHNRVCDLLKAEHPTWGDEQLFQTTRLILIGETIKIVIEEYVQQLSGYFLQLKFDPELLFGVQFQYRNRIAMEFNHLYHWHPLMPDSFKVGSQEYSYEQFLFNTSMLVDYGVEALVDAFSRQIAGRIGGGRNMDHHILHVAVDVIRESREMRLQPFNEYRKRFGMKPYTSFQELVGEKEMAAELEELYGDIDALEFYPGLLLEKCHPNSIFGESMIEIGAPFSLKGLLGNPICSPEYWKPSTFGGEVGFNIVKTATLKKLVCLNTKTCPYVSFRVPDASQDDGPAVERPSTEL

| Structure (SMILES) | pIC50 |
| --- | --- |
| Fc1ccc(-c2[nH]c(-c3ccc(F)cc3)c3c2C2CCC3C2)cc1 | 6.00 |
| Fc1ccc(-c2[nH]c(-c3ccc(F)cc3)c3c2C2CCC3CC2)cc1 | 4.52 |

target: T2, Prostaglandin G/H synthase 2 (Mus musculus, UniProt Q05769); experiment: Inhibition against prostaglandin G/H synthase 2 from mouse resident macrophages; settings: not given
T2 sequence (Q05769 whole entry): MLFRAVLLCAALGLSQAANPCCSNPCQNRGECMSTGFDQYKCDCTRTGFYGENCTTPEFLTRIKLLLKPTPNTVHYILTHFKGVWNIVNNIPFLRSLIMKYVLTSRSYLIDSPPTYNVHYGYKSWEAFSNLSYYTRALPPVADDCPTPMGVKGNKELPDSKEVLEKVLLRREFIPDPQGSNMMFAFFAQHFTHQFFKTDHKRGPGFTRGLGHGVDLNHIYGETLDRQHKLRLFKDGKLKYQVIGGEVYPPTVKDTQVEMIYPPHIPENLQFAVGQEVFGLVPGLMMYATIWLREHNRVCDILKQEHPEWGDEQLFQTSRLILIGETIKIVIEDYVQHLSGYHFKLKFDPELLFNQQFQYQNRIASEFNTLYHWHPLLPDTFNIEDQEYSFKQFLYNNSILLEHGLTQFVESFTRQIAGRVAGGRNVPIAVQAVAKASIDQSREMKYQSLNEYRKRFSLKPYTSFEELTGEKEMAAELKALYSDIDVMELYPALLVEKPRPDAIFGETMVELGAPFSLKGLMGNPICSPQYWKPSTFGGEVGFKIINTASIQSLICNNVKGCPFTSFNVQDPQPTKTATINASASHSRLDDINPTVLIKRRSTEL

| Structure (SMILES) | pIC50 |
| --- | --- |
| c1ccc(-c2cn3c(c2-c2ccccc2)CCC3)cc1 | 7.54 |
| CS(=O)(=O)Nn1c(-c2ccccc2)c2c(c1-c1ccccc1)CCCC2 | 6.30 |
| c1ccc(-c2[nH]c(-c3ccccc3)c3c2C2CCC3CC2)cc1 | 8.80 |
| c1ccc(-c2[nH]c(-c3ccccc3)c3c2CCCC3)cc1 | 8.82 |
| C1=CC2CCC1c1c(-c3ccccc3)[nH]c(-c3ccccc3)c12 | 7.45 |
| c1ccc(-c2[nH]c(-c3ccccc3)c3c2C2CCC3C2)cc1 | 8.59 |
| c1ccc(-c2[nH]c(-c3ccccc3)c3c2CNC3)cc1 | < 7.00 |
| c1ccc(-c2sc(-c3ccccc3)c3ccccc23)cc1 | 7.96 |
| CC1Cc2c(-c3ccccc3)[nH]c(-c3ccccc3)c2CC1C (stereo not drawn) | 8.51 |
| Fc1ccc(-c2[nH]c(-c3ccc(F)cc3)c3c2CCCC3)cc1 | 8.77 |
| Clc1ccc(-c2[nH]c(-c3ccc(Cl)cc3)c3c2CCCC3)cc1 | 8.30 |
| Fc1ccc(-c2[nH]c(-c3ccc(F)cc3)c3c2C2CCC3CC2)cc1 | 9.22 |

system: Rattus norvegicus; experiment: Inhibition of edema after oral administration at 2 mg/kg/day; format: functional; settings: not given
In short: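 Adjuvant-induced arthritis in female Lewis rats. Compound was given orally at 2 mg/kg/day, and noninjected paw edema inhibition was read at day 21, 10 rats/group.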

| Structure (SMILES) | inhibition in vivo at 2 mg/kg/day |
| --- | --- |
| Fc1ccc(-c2[nH]c(-c3ccc(F)cc3)c3c2CCCC3)cc1 | 15% |

system: Rattus norvegicus; experiment: Effective dose for inhibition of edema after oral administration (95% confidence limits); format: functional; settings: not given
In short: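 Adjuvant-induced arthritis in female Lewis rats, with oral dosing. Edema of the noninjected paw was read at day 21, 10 rats/group. ED50 was estimated by linear regression with 95% confidence limits.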

| Structure (SMILES) | ED50 |
| --- | --- |
| Cc1ccc(-c2cc(C(F)(F)F)nn2-c2ccc(S(N)(=O)=O)cc2)cc1 [CELECOXIB] | 0.32 mg/kg/day |
| Fc1ccc(-c2[nH]c(-c3ccc(F)cc3)c3c2C2CCC3C2)cc1 | 0.35 mg/kg/day |
| Fc1ccc(-c2[nH]c(-c3ccc(F)cc3)c3c2C2CCC3CC2)cc1 | 0.15 mg/kg/day |

system: Rattus norvegicus; experiment: Effective dose for inhibition of edema of the non injected paw in rat; settings: not given

| Structure (SMILES) | ED50 |
| --- | --- |
| Cc1ccc(-c2cc(C(F)(F)F)nn2-c2ccc(S(N)(=O)=O)cc2)cc1 [CELECOXIB] | 0.37 mg/kg/day |

system: not listed separately; experiment: as §3; format: functional; settings: Mus musculus, Stomach; in short: as §4

| Structure (SMILES) | ED50 |
| --- | --- |
| Cc1ccc(-c2cc(C(F)(F)F)nn2-c2ccc(S(N)(=O)=O)cc2)cc1 [CELECOXIB] | > 40 mg/kg |

target: T3, Prostaglandin G/H synthase 2 (Homo sapiens, UniProt P35354); settings: not given
T3 sequence (P35354 whole entry): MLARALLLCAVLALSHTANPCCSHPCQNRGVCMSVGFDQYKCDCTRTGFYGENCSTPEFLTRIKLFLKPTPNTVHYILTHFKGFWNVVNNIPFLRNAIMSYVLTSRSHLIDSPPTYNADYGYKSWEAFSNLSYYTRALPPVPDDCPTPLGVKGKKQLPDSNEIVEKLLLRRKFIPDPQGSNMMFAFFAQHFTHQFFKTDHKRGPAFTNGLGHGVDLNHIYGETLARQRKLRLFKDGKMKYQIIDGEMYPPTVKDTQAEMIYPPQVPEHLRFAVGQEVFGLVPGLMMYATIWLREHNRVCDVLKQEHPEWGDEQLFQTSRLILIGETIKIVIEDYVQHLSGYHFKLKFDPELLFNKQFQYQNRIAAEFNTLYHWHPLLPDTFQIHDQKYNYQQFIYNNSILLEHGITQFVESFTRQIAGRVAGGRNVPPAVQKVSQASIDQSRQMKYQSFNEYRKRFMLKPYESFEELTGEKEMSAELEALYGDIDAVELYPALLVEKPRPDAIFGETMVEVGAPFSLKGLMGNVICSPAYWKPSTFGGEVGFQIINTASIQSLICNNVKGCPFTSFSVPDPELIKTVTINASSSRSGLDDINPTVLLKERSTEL

| Structure (SMILES) | pIC50 |
| --- | --- |
| Fc1ccc(-c2[nH]c(-c3ccc(F)cc3)c3c2C2CCC3C2)cc1 | 10.10 |
| Fc1ccc(-c2[nH]c(-c3ccc(F)cc3)c3c2C2CCC3CC2)cc1 | 9.92 |
